Test results as given in ChEMBL document CHEMBL1121834, “Aromatic retinoic acid analogues. Synthesis and pharmacological activity” (J Med Chem, 1981).

Tests used:
Type in all cases: functional
[1] = target: T1, Ornithine decarboxylase (Mus musculus) (UniProt P00860); assay: Inhibition of tumor promoter (TPA) -induced mouse epidermal ornithine decarboxylase (ODC) activity at 1.7 nmol dose level
T1 sequence (whole entry): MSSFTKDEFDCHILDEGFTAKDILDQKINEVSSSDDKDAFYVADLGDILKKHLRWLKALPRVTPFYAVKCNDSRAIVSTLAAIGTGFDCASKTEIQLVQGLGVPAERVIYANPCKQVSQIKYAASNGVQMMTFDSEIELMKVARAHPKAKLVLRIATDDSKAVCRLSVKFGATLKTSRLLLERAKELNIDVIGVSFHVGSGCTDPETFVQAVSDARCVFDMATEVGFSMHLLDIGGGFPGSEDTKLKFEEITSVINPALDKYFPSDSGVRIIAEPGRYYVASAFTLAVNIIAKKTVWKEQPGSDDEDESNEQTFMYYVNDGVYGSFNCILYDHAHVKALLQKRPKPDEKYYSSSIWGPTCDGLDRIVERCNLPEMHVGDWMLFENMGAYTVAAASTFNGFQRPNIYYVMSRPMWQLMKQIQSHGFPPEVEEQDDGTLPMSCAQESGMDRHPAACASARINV
Summary of the method: (§1)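 Retinoid applied topically to mouse skin 1 h before topical TPA (12-O-tetradecanoylphorbol 13-acetate) to induce epidermal ODC. Dorsal skin from each group of mice was pooled and ODC activity assayed in triplicate. Activity is expressed as % inhibition of TPA-induced ODC relative to TPA-only controls (mean ± SE over groups).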

[2] = target: T1, Ornithine decarboxylase (Mus musculus); assay: Inhibition of tumor promoter (TPA) -induced mouse epidermal ornithine decarboxylase (ODC) activity at 170 nmol dose level; summary of the method: as §1
[3] = target: T1, Ornithine decarboxylase (Mus musculus); assay: Inhibition of tumor promoter (TPA) -induced mouse epidermal ornithine decarboxylase (ODC) activity at 17 nmol dose level; summary of the method: as §1

inhibition [1]	inhibition [2]	inhibition [3]	Compound
62%	87%	77%	CC1=C(/C=C/C(C)=C/c2ccc(C(=O)O)cc2)C(C)(C)CCC1
33%	64%	43%	CC1=C(/C=C/C(C)=C\c2ccc(C(=O)O)cc2)C(C)(C)CCC1
		0%	CC1=C(/C=C/C(C)=C\C=C\c2ccccc2O)C(C)(C)CCC1
		25%	CC1=C(/C=C/C(C)=C/C=C/c2ccccc2O)C(C)(C)CCC1
		7%	CC1=C(/C=C/C(C)=C/C=C/c2ccccc2C(=O)O)C(C)(C)CCC1
		0%	CCOC(=O)c1ccc(/C=C(C)/C=C/C2=C(C)CCCC2(C)C)cc1C
		71%	CCOC(=O)c1ccc(/C=C(C)/C=C/C23OC2(C)CCCC3(C)C)cc1 (stereo unspecified)
